Calls of active or inactive are those of the source. The calls are words filed in the database; no cut-off is given here.

By IC50 is commonly meant the point on the concentration scale where inhibition reaches its midpoint.

For experiment [1], the system named is FTC-133. As to the kind of experiment: Induction of apoptosis in human FTC-133 cells assessed as caspase-3 activation at 50 uM after 24 hrs by fluorescence microscopic analysis (reference value: 2.51 +/- 1%). Type of experiment: functional.
Experiment [2] concerns FTC-133. As to the kind of experiment: Cytotoxicity against human FTC-133 cells assessed as reduction in cell viability after 24 hrs by MTT assay. Type of experiment: functional, cell-based. The following applies: FTC-133, 24 h. In a few lines: (§1)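 Cells seeded at 6 × 10^5 per well and exposed to 5–100 µM for 24 h at 37 °C in 5% CO2. Then 0.5% MTT in PBS (pH 7.4) was added for 1 h, supernatant replaced with DMSO, and OD read at 570 nm. IC50 was read graphically from dose-effect curves. Values are mean ± SD of four independent experiments, each run in triplicate.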
(In general: Tetrazolium assays rely on reduction of a dye to a coloured formazan, in cell work by metabolically active cells.)

The subject of experiment [3] is FTC-133. As to the kind of experiment: Cytotoxicity against human FTC-133 cells assessed as reduction in cell viability at 50 uM after 24 hrs by MTT assay. In kind it is functional, cell-based. In a few lines: (§2)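 Cultures were treated at 50 µM for 24 h at 37 °C in 5% CO2 alongside untreated controls. Viability was read by MTT reduction (0.5% MTT in PBS pH 7.4, 1 h), with formazan dissolved in DMSO and OD measured at 570 nm.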

The subject of experiment [4] is 8305C. Description: Cytotoxicity against human 8305C cells assessed as reduction in cell viability after 24 hrs by MTT assay. In kind it is functional, cell-based. An outline of the steps: as §1
The subject of experiment [5] is 8305C. As to the kind of experiment: Cytotoxicity against human 8305C cells assessed as reduction in cell viability at 50 uM after 24 hrs by MTT assay. In kind it is functional, cell-based. An outline of the steps: as §2
The test system of experiment [6] is 8305C. Description: Induction of apoptosis in human 8305C cells assessed as caspase-3 activation at 50 uM after 24 hrs by fluorescence microscopic analysis (reference value: 3.22 +/- 1%). Type of experiment: functional.
Experiment [7] deals with FTC-133. Description: Induction of apoptosis in human FTC-133 cells assessed as DNA fragmentation at 50 uM after 24 hrs by SYBR green-1 staining-based electrophoretic analysis. In kind it is functional, cell-based. In a few lines:
(§3)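 After 24 h of treatment, DNA was extracted from untreated and treated cells. Fragments were separated on a 2% agarose gel with SYBR Green I staining, and GAPDH-1 served as the reference gene.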

Experiment [8] concerns 8305C. As to the kind of experiment: Induction of apoptosis in human 8305C cells assessed as DNA fragmentation at 50 uM after 24 hrs by SYBR green-1 staining-based electrophoretic analysis. Type of experiment: functional, cell-based. An outline of the steps:
as §3

As to `O=C1CN2/C(=N/c3ccccc3)OCC2CN1C1CCCCC1` (configuration not stated), the Activity is on record as 88.68% in experiment [1] and 75.88% in experiment [6]. The IC50 worked out at 50 µM in experiment [2] and 70.7 µM in experiment [4]. Also, the outcome in experiment [3], in experiment [5], in experiment [7] and in experiment [8] was Active.

`O=C1CN2/C(=N/c3ccc4ccc5cccc6ccc3c4c56)OCC2CN1c1ccccc1` (configuration not stated): the results for the Activity in experiment [1] and in experiment [6] were 29.3% and 18.24%, respectively. Also, the IC50 was found to be 74.2 µM in experiment [2] and 80.3 µM in experiment [4]. Besides, the result in experiment [3], in experiment [5], in experiment [7] and in experiment [8] was Active.

Turning to `O=C1CN2/C(=N/c3ccc4ccc5cccc6ccc3c4c56)OCC2CN1C1CCCCC1` (configuration not stated), the results for the Activity in experiment [1] and in experiment [6] were 89.24% and 68.3%, respectively. The IC50 in experiment [2] worked out at 48.3 µM; in experiment [4] it was 68.5 µM. The outcome in experiment [3], in experiment [5], in experiment [7] and in experiment [8] was Active.

As for `O=C1CN2/C(=N/c3cccc4ccccc34)OCC2CN1C1CCCCC1` (configuration not stated), the Activity in experiment [1] is recorded as 90.56%; in experiment [6], 78.56%. The IC50 in experiment [2] turned out to be 44.8 µM; in experiment [4], 61 µM. The outcome in experiment [3], in experiment [5], in experiment [7] and in experiment [8] was Active.

The record behind these values is ChEMBL document CHEMBL2417413, “Synthesis and biological evaluation of 1,7,8,8a-tetrahydro-3H-oxazolo[3,4-a]pyrazin-6(5H)-ones as antitumoral agents” (Bioorg Med Chem, 2013).
